ChEMBL document CHEMBL4840318, “The Total Chemical Synthesis and Biological Evaluation of the Cationic Antimicrobial Peptides, Laterocidine and Brevicidine” (2021)
Converted amounts (≈) assume the structure as drawn. Positions of bridges follow the written chain, without caps; N, C: chain ends. Non-standard residues stand in square brackets, D forms with d. Residues, ends and D or L forms follow the SMILES beside them. ξ: configuration not given here. *: point of attachment. Octanoyl(7-Me) = CC(C)CCCCCC(=O)*; Hexanoyl(4ξ-Me) = CCC(C)CCC(=O)*; dOrn = NCCC[C@@H](N)C(=O)O; X1 = CC[C@H](C)CCCCC(=O)*; Orn = NCCC[C@H](N)C(=O)O; Dab = NCC[C@H](N)C(=O)O

Legend:
Format in all cases: functional
[1] = test system: Staphylococcus aureus; assay: Antibacterial activity against Staphylococcus aureus ATCC 29213 assessed as inhibition of bacterial growth incubated for 18 hrs by CLSI protocol based method
In short: (§1)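 CLSI broth microdilution in cation-adjusted Mueller Hinton broth, in polypropylene plates. Bacteria were grown at 37 °C with shaking (200 rpm) for 8 h, then diluted into fresh medium and added to the wells. Compounds were tested as twofold dilutions from 64 to 0.25 μM (final), in triplicate, with growth and sterility controls. Plates were incubated at 37 °C with shaking. MIC is the lowest concentration with no growth, consistent across three biological replicates.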

[2] = test system: Staphylococcus aureus; assay: Antibacterial activity against methicillin-resistant Staphylococcus aureus assessed as inhibition of bacterial growth incubated for 24 hrs by multiplate photometer method
[3] = test system: Escherichia coli; assay: Antibacterial activity against Escherichia coli ATCC 25922 assessed as inhibition of bacterial growth incubated for 18 hrs by CLSI protocol based method; in short: as §1
[4] = test system: Escherichia coli; assay: Antibacterial activity against Escherichia coli ATCC 25922 assessed as inhibition of bacterial growth incubated for 24 hrs by multiplate photometer method

What does the source list for `CC[C@H](C)CCCCC(=O)N[C@@H](CCN)C(=O)N[C@H](C(=O)N[C@@H](CCN)C(=O)N[C@H]1CCNC(=O)[C@H]([C@@H](C)O)NC(=O)[C@H](CCN)NC(=O)[C@H](CCN)NC(=O)[C@H](CC(C)C)NC(=O)[C@@H](Cc2ccccc2)NC(=O)[C@H](CCN)NC1=O)[C@@H](C)O` (X1-[Dab]T[Dab][Dab][Dab][dF]L[Dab][Dab]T; lactam 4-C)?
MIC [1]: > 64 µg/mL; MIC [2]: 32 µg/mL (≈ 26.6 µM); MIC [3]: 0.3 µg/mL (≈ 0.249 µM); MIC [4]: 1 µg/mL (≈ 0.831 µM)

How did the MIC [1] turn out when `CCC(C)CCC(=O)N[C@H](CC(N)=O)C(=O)N[C@H](Cc1ccc(O)cc1)C(=O)N[C@H](Cc1c[nH]c2ccccc12)C(=O)N[C@H](CCCN)C(=O)N[C@@H](CCCN)C(=O)NCC(=O)N[C@H](CCCN)C(=O)N[C@@H](Cc1c[nH]c2ccccc12)C(=O)N[C@@H]1C(=O)N[C@@H]([C@@H](C)CC)C(=O)NCC(=O)N[C@@H](CO)C(=O)O[C@@H]1C` (some centres undefined) ({Hexanoyl(4ξ-Me)}-[dN][dY][dW][dOrn][Orn]G[dOrn]WTIGS; ester 9-C) was run?
The MIC was over 64 µg/mL.

What about the MIC [2] of the same compound?
Its MIC is over 64 µg/mL.

And the MIC [3]?
The MIC was 2 µg/mL (≈ 1.32 µM).

And the MIC [4]?
Its MIC is 2 µg/mL (≈ 1.32 µM).

With `CC[C@H](C)[C@@H]1NC(=O)[C@@H](NC(=O)[C@H](Cc2c[nH]c3ccccc23)NC(=O)[C@@H](CCCN)NC(=O)CNC(=O)[C@H](CCCN)NC(=O)[C@@H](CCCN)NC(=O)[C@@H](Cc2c[nH]c3ccccc23)NC(=O)[C@@H](Cc2ccc(O)cc2)NC(=O)[C@@H](CO)NC(=O)CCCCCC(C)C)[C@@H](C)OC(=O)CNC(=O)CNC(=O)[C@H](CC(N)=O)NC1=O` ({Octanoyl(7-Me)}-[dS][dY][dW][dOrn][Orn]G[dOrn]WTINGG; ester 9-C) as the compound, how does the MIC [1] read?
Its MIC is over 64 µg/mL.

What about the MIC [2] of the same compound?
Its MIC is over 64 µg/mL.

What about the MIC [3] of the same compound?
The MIC was 0.25 µg/mL (≈ 0.156 µM).

What about the MIC [4] of the same compound?
The MIC was 2 µg/mL (≈ 1.25 µM).

For `CC1(C)S[C@@H]2[C@H](NC(=O)[C@H](N)c3ccc(O)cc3)C(=O)N2[C@H]1C(=O)O` [AMOXICILLIN], which MIC [1] is on record?
The MIC was 3 µg/mL (≈ 8.21 µM).

What about the MIC [3] of the same compound?
The MIC was 6 µg/mL (≈ 16.4 µM).
